# Results from publication PMC8106974 (Psychopharmacology, 2020).
# Structures can show the parent of a compound that is named as a salt.
# What was measured:
# Assay type in all cases: in vivo
# male Sprague Dawley rats = assay: SNL-induced tactile allodynia, von Frey; conditions: i.v.
# Method in brief: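 Male Sprague Dawley rats (250–350g) were tested 7 days after SNL surgery, with a fresh baseline taken before dosing. Test compound, comparator or saline followed that baseline. Von Frey up-down method: start at 2 g, each filament applied once for 5 sec, 1 min between stimuli. Positive response was rapid left hind paw withdrawal or licking. Testing ran at 15–180 min post-dose, or until post-SNL baseline.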
# male CD-1 mice [1] = assay: Warm-water tail-withdrawal assay of acute thermal nociception, i.v.
# male CD-1 mice [2] = assay: CFA-induced tactile allodynia, von Frey; conditions: i.v.
# male CD-1 mice [3] = assay: Warm-water tail-withdrawal assay of acute thermal nociception, p.o.
# male CD-1 mice [4] = assay: Antagonist; conditions: naltrindole 10 mg/kg s.c., -10 min, DPDPE 30 nmol i.c.v.
molecule,measurement,setting,value
NCC1(CC(=O)O)CCCCC1 [gabapentin],time of peak effects,"male Sprague Dawley rats; SNL model, rats (discussion)",~ 90 min
same,"Area under the Curve (duration of effect, peak dose)","male Sprague Dawley rats; rats, 7 days after SNL, BBI-11008 18 mg/kg, gabapentin 56 mg/kg",130.2
"CN1CC[C@]23c4c5ccc(O)c4O[C@H]2[C@@H](O)C=C[C@H]3[C@H]1C5 [morphine, Morphine sulfate]",duration of peak antinociception,"male CD-1 mice [1]; BBI-11008 3.2-100 mg/kg, morphine 1-10 mg/kg",~ 60 min
same,duration of peak effect,male CD-1 mice [1]; tail withdrawal (discussion),~ 1 hr
same,overall duration of effect,male CD-1 mice [1]; within the dose ranges tested,~ 120 min
same,duration of peak effect,"male CD-1 mice [2]; CFA model, mice (discussion)",30 to 45 min
same,"time of peak effects, reversal of tactile allodynia","male CD-1 mice [2]; mice, 24 hr after CFA, BBI-11008 10-32 mg/kg, morphine 1-3.2 mg/kg",15 to 30 min
same,"Area under the Curve (duration of effect, peak dose)","male CD-1 mice [2]; mice, BBI-11008 32 mg/kg, morphine 3.2 mg/kg, withdrawal threshold vs time",12.85
same,duration of peak effect,male CD-1 mice [3]; tail withdrawal (discussion),~ 2 hr
same,overall duration of effect,male CD-1 mice [3]; within the dose ranges tested,~ 180 min
"[D-Pen^2,D-Pen^5]enkephalin [DPDPE]",effect of NTI pretreatment on antinociceptive effects,male CD-1 mice [4],fully blocked
